According to ChEMBL document CHEMBL4266039, “Overcoming Time-Dependent Inhibition (TDI) of Cytochrome P450 3A4 (CYP3A4) Resulting from Bioactivation of a Fluoropyrimidine Moiety” (J Med Chem, 2018):

Assays:
Cytochrome P450 3A4 = Cytochrome P450 3A4 (Homo sapiens, UniProt P08684); assay: Inhibition of CYP3A4 in human liver microsomes using testosterone as substrate preincubated for 30 mins followed by substrate/NADPH addition measured after 10 mins by LC-MS/MS analysis; type: ADME
Rattus norvegicus [1] = assay: Anti-alzheimer activity in rat assessed as reduction in amyloid beta40 levels in cerebrospinal fluid at 30 mg/kg, po relative to control; type: functional; set-up: scale not given: the % may be the effect or the level left
Beta-secretase 1 = Beta-secretase 1 (Homo sapiens, UniProt P56817); assay: Inhibition of purified human BACE1
Sequence of Beta-secretase 1 (P56817 whole entry): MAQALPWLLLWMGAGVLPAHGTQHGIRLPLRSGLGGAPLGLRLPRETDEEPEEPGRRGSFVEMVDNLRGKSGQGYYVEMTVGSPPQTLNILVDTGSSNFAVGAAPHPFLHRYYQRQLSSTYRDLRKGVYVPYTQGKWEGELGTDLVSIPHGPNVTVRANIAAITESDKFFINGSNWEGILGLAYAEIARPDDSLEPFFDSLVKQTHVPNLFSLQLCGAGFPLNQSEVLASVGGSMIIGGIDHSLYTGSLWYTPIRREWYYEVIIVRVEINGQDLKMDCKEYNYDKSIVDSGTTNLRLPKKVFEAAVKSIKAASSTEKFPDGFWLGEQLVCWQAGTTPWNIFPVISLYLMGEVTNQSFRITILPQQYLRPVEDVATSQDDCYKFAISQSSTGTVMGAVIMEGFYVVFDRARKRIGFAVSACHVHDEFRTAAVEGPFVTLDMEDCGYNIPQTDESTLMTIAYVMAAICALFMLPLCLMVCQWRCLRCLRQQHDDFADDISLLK

Rattus norvegicus [2] = assay: Anti-alzheimer activity in rat assessed as reduction in amyloid beta40 levels in cerebrospinal fluid at 10 mg/kg, po relative to control; type: functional; set-up: scale not given: the % may be the effect or the level left
[3] = AUC (0 to infinity) in Han Wistar rat at 10 mg/kg, po; type: ADME, organism-based; set-up: dose 10 mg/kg, route oral, time infinity; conditions: in vivo
In short: (§1)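 Wistar Han rats received a single oral dose of 10 mg/kg. AUC(0-∞), Cmax and oral bioavailability (F%) were derived from this oral arm.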

[4] = Cmax in Han Wistar rat at 10 mg/kg, po; type: ADME, organism-based; set-up: dose 10 mg/kg, route oral; conditions: in vivo; in short: as §1
[5] = Oral bioavailability in Han Wistar rat at 10 mg/kg; type: ADME, organism-based; conditions: in vivo; in short: as §1
[6] = Clearance in Han Wistar rat at 2 mg/kg, iv; type: ADME, organism-based; conditions: in vivo
In short: (§2)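 Same Wistar Han rat PK study, intravenous arm at 2 mg/kg. Clearance, Vd,ss and t1/2 were taken from the iv data.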

[7] = Volume of distribution at steady state in Han Wistar rat at 2 mg/kg, iv; type: ADME, organism-based; conditions: in vivo, read-out: Vdss; in short: as §2
[8] = Half life in Han Wistar rat at 2 mg/kg, iv; type: ADME, organism-based; conditions: in vivo; in short: as §2
[9] = Protein binding in rat plasma; type: ADME, cell-free; conditions: read-out: PPB (converted)

Sequence of Cytochrome P450 3A4 (P08684 whole entry): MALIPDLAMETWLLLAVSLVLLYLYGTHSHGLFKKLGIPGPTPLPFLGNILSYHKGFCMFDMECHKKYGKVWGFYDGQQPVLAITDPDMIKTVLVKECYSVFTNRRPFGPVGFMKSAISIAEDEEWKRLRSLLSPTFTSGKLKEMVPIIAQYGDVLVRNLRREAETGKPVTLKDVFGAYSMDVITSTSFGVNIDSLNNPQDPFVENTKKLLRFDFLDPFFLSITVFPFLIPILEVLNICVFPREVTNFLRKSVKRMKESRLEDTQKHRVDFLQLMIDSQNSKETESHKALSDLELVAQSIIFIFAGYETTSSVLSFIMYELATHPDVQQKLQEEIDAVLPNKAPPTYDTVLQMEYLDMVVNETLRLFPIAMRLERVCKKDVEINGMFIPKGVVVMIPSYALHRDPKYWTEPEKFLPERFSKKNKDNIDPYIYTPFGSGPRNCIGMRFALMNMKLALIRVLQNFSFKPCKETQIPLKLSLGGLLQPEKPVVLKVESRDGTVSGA

| IC50 (Cytochrome P450 3A4) [nM] | Ki (Beta-secretase 1) [nM] | Structure (SMILES) | other results |
| --- | --- | --- | --- |
| 1600 | 1 | COc1cc(C#N)cc(-c2csc([C@]34CN(c5ncc(F)cn5)C[C@H]3C(=O)N(C)C(=N)N4)c2)c1 | – |
| 900 | 1 | CCc1nc(N2C[C@H]3C(=O)N(C)C(=N)N[C@@]3(c3cc(-c4cccc(C#N)c4)cs3)C2)ncc1F | Activity (Rattus norvegicus [2]): 49% |
| 1200 | 1 | CN1C(=N)N[C@@]2(c3cc(-c4cccc(Cl)c4)cs3)CN(c3ncc(F)cn3)C[C@H]2C1=O | – |
| 900 | 100 | CN1C(=N)N[C@@]2(c3cc(Br)cs3)CN(c3ncc(F)cn3)C[C@H]2C1=O | – |
| 5700 | 4 | CN1C(=N)N[C@@]2(c3cc(-c4ccc(F)c(C#N)c4)cs3)CN(c3ncc(F)cn3)C[C@H]2C1=O | – |
| 1600 | 2 | CN1C(=N)N[C@@]2(c3cc(-c4cc(F)cc(C#N)c4)cs3)CN(c3ncc(F)cn3)C[C@H]2C1=O | – |
| 600 | 0.7 | Cc1nc(N2C[C@H]3C(=O)N(C)C(=N)N[C@@]3(c3cc(-c4cccc(C#N)c4)cs3)C2)ncc1F | Activity (Rattus norvegicus [2]): 38% |
| 1000 | 10 | CN1C(=N)N[C@@]2(c3cc(-c4cc(F)cc(F)c4)cs3)CN(c3ncc(F)cn3)C[C@H]2C1=O | – |
| 700 | 1 | CCOc1nc(N2C[C@H]3C(=O)N(C)C(=N)N[C@@]3(c3cc(-c4cccc(C#N)c4)cs3)C2)ncc1F | Activity (Rattus norvegicus [1]): 20% |
| 5500 | 10 | CN1C(=N)N[C@@]2(c3cc(-c4ccc(Cl)c(C#N)c4)cs3)CN(c3ncc(F)cn3)C[C@H]2C1=O | – |

Second part, the molecule before the results:

| Structure (SMILES) | IC50 (Cytochrome P450 3A4) [nM] | Ki (Beta-secretase 1) [nM] | other results |
| --- | --- | --- | --- |
| CN1C(=O)[C@@H]2CN(c3ccc(F)cc3)C[C@]2(c2cc(-c3cccc(C#N)c3)cs2)N=C1N | > 30000 | – | – |
| CN1C(=O)[C@@H]2CN(c3ncccn3)C[C@]2(c2cc(-c3cccc(C#N)c3)cs2)N=C1N | > 30000 | – | – |
| COc1nc(N2C[C@H]3C(=O)N(C)C(=N)N[C@@]3(c3cc(-c4cccc(C#N)c4)cs3)C2)ncc1F | – | – | Activity (Rattus norvegicus [1]): 45% |
| CCCOc1nc(N2C[C@H]3C(=O)N(C)C(=N)N[C@@]3(c3cc(-c4cccc(C#N)c4)cs3)C2)ncc1F | 1200 | 1 | Activity (Rattus norvegicus [1]): 12% |
| CN1C(=N)N[C@@]2(c3cc(-c4cccc(C#N)c4)cs3)CN(c3ncc(F)c(N4CCOCC4)n3)C[C@H]2C1=O | > 30000 | 1 | Activity (Rattus norvegicus [2]): 17% |
| CN1C(=N)N[C@@]2(c3cc(-c4cccc(C#N)c4)cs3)CN(c3ncc(F)c(N4CCCC4)n3)C[C@H]2C1=O | > 30000 | 3 | Activity (Rattus norvegicus [2]): 2% |
| Cc1nc(N2C[C@H]3C(=O)N(C)C(=N)N[C@@]3(c3cc(-c4cccc(C#N)c4)cs3)C2)nc(C)c1F | – | 1 | Activity (Rattus norvegicus [2]): 54%; AUC(0-inf) [3]: 34 µM·h; Cmax [4]: 5.8 µM; bioavailability [5]: 54%; clearance [6]: 5.6 mL/min/kg; Vd [7]: 1 L/kg; half-life [8]: 2.1 h; fraction unbound [9]: 0.003 |
| COc1nc(N2C[C@H]3C(=O)N(C)C(=N)N[C@@]3(c3cc(-c4cccc(C#N)c4)cs3)C2)nc(C)c1F | 11000 | 0.7 | – |
